Measurements gathered from unrelated publications.
Compare with care: the assays were run in different laboratories.
Target: Aurora kinase B (AURKB, Homo sapiens, UniProt Q96GD4)

CCC(=O)N[C@@H]1CC[C@H](C(=O)N(C)c2ccc(-c3nc4ccccc4o3)cc2)C1
remaining binding (cell-free assay; competition with immobilised ligand; 1 µM): 96%

Cc1nn(CC(F)(F)F)cc1Nc1ncc(Br)c(NCCc2cnc[nH]2)n1
remaining activity (enzyme activity; inhibitor; radiometric; 1 µM): 22%

CN(C)S(=O)(=O)c1ccc2c(c1)/C(=C/c1cc3c([nH]1)CCCC3)C(=O)N2
remaining signal (cell-free assay; 0.5 µM): 11%

Cc1cc(NC(=O)c2cccc3cc(-c4cccc5[nH]nc(N)c45)ccc23)ccc1F
activity vs control (enzyme activity; inhibitor; 0.1 µM): 12%

c1ccc(N2CCN(Cc3nc4ccccc4[nH]3)CC2)nc1
remaining binding (cell-free assay; competition with immobilised ligand; 1 µM): 18%

O=C(CSc1nc2nccnc2c(=O)n1CCc1ccccc1)Nc1nccs1
inhibition (enzyme activity; inhibitor; 10 µM): 6%

CN1CC(Oc2cnc(C#N)cc2-c2ccn3nc(NC(=O)C4CC4)cc3c2)C1
inhibition (enzyme activity; inhibitor; 1 µM): 1%

CC/C(=N\NC(=O)NCc1cccc(O)c1)c1ccc(O)c(C)c1O
inhibition (enzyme activity; inhibitor; 0.1 µM): 2.9%

CCN(CC)CCNC(=O)c1c(C)[nH]c(/C=C2\C(=O)Nc3ccc(F)cc32)c1C
remaining signal (cell-free assay; 0.5 µM): 48.7%

C[C@H](c1cccc(C#N)c1)n1cc(Cl)cc(C(N)=O)c1=N
remaining binding (cell-free assay; competition with immobilised ligand; 1 µM): 100%

Cc1nn(CC(F)(F)F)cc1Nc1ncc(C2CC2)c(NCCc2c[nH]cn2)n1
remaining activity (enzyme activity; inhibitor; radiometric; 1 µM): 82%

COc1cc(/C=C/C(=O)CC(=O)/C=C/c2ccc(O)c(OC)c2)ccc1O
activity vs control (enzyme activity; inhibitor; 1 µM): 79%

O=C1c2ccccc2-c2n[nH]c3cccc1c23
activity vs control (enzyme activity; inhibitor; 0.5 µM): 14.9%

CCc1ccccc1C(=O)Nc1n[nH]c2c(C)c(F)c(C3C(C#N)=C(C)N(C)C(C)=C3C#N)cc12
remaining binding (cell-free assay; competition with immobilised ligand; 1 µM): 88%

NS(=O)(=O)c1ccc(CNc2ccnc(Nc3cccc(CN4CCOCC4)c3)n2)cc1
remaining activity (enzyme activity; inhibitor; radiometric; 1 µM): 48%

CN(C)C1CCN(CC#Cc2nn(C3CCCC3)c3nc(NCc4ccccc4)ncc23)C1 (centres unmarked)
inhibition (enzyme activity; inhibitor; FRET; 0.1 µM): 8%

CN(C(=O)c1ccccc1)c1cc(N(C)c2ccc3c(c2)CCc2ccc(C(=O)NCCN4CCOCC4)cc2C3=O)ccc1F
remaining binding (cell-free assay; competition with immobilised ligand; 1 µM): 100%

c1cc(CN2CCOCC2)cc(Nc2ncc(C3CC3)c(NCCc3c[nH]cn3)n2)c1
remaining activity (enzyme activity; inhibitor; radiometric; 1 µM): 2%

COc1cccc(CNC(=O)c2nc3scc(COCc4ccc(C(=O)O)cc4)c3c(=O)[nH]2)c1
remaining binding (cell-free assay; competition with immobilised ligand; 1 µM): 71.3%

Cc1ccc(NC(=O)c2ccc(C)c(C(F)(F)F)c2)cc1C#Cc1nn(C2CCC(O)CC2)c2ncnc(N)c12 (centres unmarked)
remaining signal (cell-free assay; inhibitor; 10 µM): 475%
